The experiment has as its system HEK293T G6PC promoter luciferase with RORa, 20 h. Put plainly: inhibitors of RORa-driven G6PC promoter, late-stage follow-up, counter-screen for RORA inverse agonist project, cell-based, luminescence, single concentration (AID 463144). The settings on record: at 10 µM; hits give low values. The method, boiled down:
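Assay system: HEK293T cells expressing full-length RORa, SRC-2 coactivator, G6PC-promoter luciferase / Compound dosing: one dose, 10 µM nominal / Timing: 20 h compound treatment / Detection: reporter luminescence / Read-out basis: average fold change versus vehicle wells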

The structures appear in SMILES notation.

Turning to `O=S(=O)(Nc1ccc(C(O)(C(F)(F)F)C(F)(F)F)cc1)c1cccs1`, the fold change is 0.64.

Values taken from PubChem BioAssay AID463144 (The Scripps Research Institute Molecular Screening Center, 2010).
